Data taken from ChEMBL document CHEMBL2086245, “Micelles catalyzed chemo- and regio-selective one pot and one step synthesis of 2,3,5,6-tetrakis(alkyl and arylsulfanyl)-1,4-benzoquinones and 2,5-diaminosubstituted-1,4-benzoquinones "In-Water" and their biological evaluation as antibacterial and antifungal agents” (Eur J Med Chem, 2012).
Values after ≈ are worked out from the molar mass of the structure shown.

Columns and labels:
Assay type in all cases: functional
Aspergillus fumigatus = test: Antifungal activity against Aspergillus fumigatus after 72 hrs by broth microdilution method
Summary of the method: (§1)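 NCCLS broth microdilution in MOPS-buffered RPMI 1640, 96-well plates. Inoculum 1-5 × 10^3 cells/mL, moist chamber, 35 °C. Absorbance at 492 nm read at 48 h (C. albicans, C. parapsilosis), 72 h (C. neoformans, S. schenckii, A. fumigatus) or 96 h (T. mentagrophytes). MIC defined as 90% growth inhibition versus growth control.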

Sporothrix schenckii = test: Antifungal activity against Sporothrix schenckii after 72 hrs by broth microdilution method; summary of the method: as §1
Pseudomonas aeruginosa = test: Antibacterial activity against Pseudomonas aeruginosa ATCC BAA-427 after 24 hrs by broth microdilution method
Summary of the method: (§2)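 NCCLS broth microdilution in Mueller-Hinton broth, 96-well plates. Initial inoculum 1-5 × 10^3 cells/mL. Incubated in a moist chamber at 35 °C for 24 h, then absorbance read at 492 nm. MIC taken as the concentration giving 90% growth inhibition relative to the growth control.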

Candida albicans = test: Antifungal activity against Candida albicans after 48 hrs by broth microdilution method; summary of the method: as §1
Cryptococcus neoformans = test: Antifungal activity against Cryptococcus neoformans after 72 hrs by broth microdilution method; summary of the method: as §1
Escherichia coli = test: Antibacterial activity against Escherichia coli ATCC 9637 after 24 hrs by broth microdilution method; summary of the method: as §2
Candida parapsilosis = test: Antifungal activity against Candida parapsilosis ATCC 22019 after 48 hrs by broth microdilution method; conditions: Lodderomyces parapsilosis, ATCC 22019, 48 h; summary of the method: as §1
Klebsiella pneumoniae = test: Antibacterial activity against Klebsiella pneumoniae ATCC 27736 after 24 hrs by broth microdilution method; summary of the method: as §2
Staphylococcus aureus = test: Antibacterial activity against Staphylococcus aureus ATCC 25923 after 24 hrs by broth microdilution method; summary of the method: as §2
[1] = tested on: Trichophyton mentagrophytes; test: Antifungal activity against Trichophyton mentagrophytes after 96 hrs by broth microdilution method; summary of the method: as §1

Compound | MIC (Aspergillus fumigatus) [µg/mL] | MIC (Sporothrix schenckii) [µg/mL] | MIC (Pseudomonas aeruginosa; ATCC BAA-427, 24 h) [µg/mL] | MIC (Candida albicans) [µg/mL] | MIC (Cryptococcus neoformans) [µg/mL] | MIC (Escherichia coli; ATCC 9637, 24 h) [µg/mL] | MIC (Candida parapsilosis) [µg/mL] | MIC (Klebsiella pneumoniae; ATCC 27736, 24 h) [µg/mL] | MIC (Staphylococcus aureus; ATCC 25923, 24 h) [µg/mL] | MIC [1] [µg/mL] | MIC (Pseudomonas aeruginosa) [µg/mL] | MIC (Escherichia coli) [µg/mL] | MIC (Klebsiella pneumoniae) [µg/mL] | MIC (Staphylococcus aureus) [µg/mL]
O=C1C(Sc2ccccc2)=C(Sc2ccccc2)C(=O)C(Sc2ccccc2)=C1Sc1ccccc1 | 50 (≈ 92.5 µM) | 1.56 (≈ 2.88 µM) | > 50 | 12.5 (≈ 23.1 µM) | 12.5 (≈ 23.1 µM) | > 50 | 6.25 (≈ 11.6 µM) | > 50 | > 50 | 0.78 (≈ 1.44 µM) |  |  |  | 
Cc1ccc(SC2=C(Sc3ccc(C)cc3)C(=O)C(Sc3ccc(C)cc3)=C(Sc3ccc(C)cc3)C2=O)cc1 | > 50 | 50 (≈ 83.8 µM) | > 50 | 25 (≈ 41.9 µM) | > 50 | > 50 | 25 (≈ 41.9 µM) | > 50 | > 50 | > 50 |  |  |  | 
CC1(C)S[C@@H]2[C@H](NC(=O)[C@H](N)c3ccccc3)C(=O)N2[C@H]1C(=O)O [AMPICILLIN] |  |  | > 50 |  |  | 12.5 (≈ 35.8 µM) |  | > 50 | 12.5 (≈ 35.8 µM) |  |  |  |  | 
O=C1C(Cl)=C(Sc2cccc3ccccc23)C(=O)C(Cl)=C1Sc1cccc2ccccc12 | > 50 | 50 (≈ 101 µM) | > 50 | 25 (≈ 50.7 µM) | 25 (≈ 50.7 µM) | > 50 | 12.5 (≈ 25.3 µM) | > 50 | 25 (≈ 50.7 µM) | 50 (≈ 101 µM) |  |  |  | 
OC(Cn1cncn1)(Cn1cncn1)c1ccc(F)cc1F [FLUCONAZOLE] | > 32 | 4 (≈ 13.1 µM) |  | 1 (≈ 3.27 µM) | 2 (≈ 6.53 µM) |  | 0.5 (≈ 1.63 µM) |  |  | 16 (≈ 52.2 µM) |  |  |  | 
O=C1C(Cl)=C(N2CCOCC2)C(=O)C(Cl)=C1N1CCOCC1 | > 50 | 12.5 (≈ 36 µM) | > 50 | 12.5 (≈ 36 µM) | 12.5 (≈ 36 µM) | > 50 | 12.5 (≈ 36 µM) | > 50 | 25 (≈ 72 µM) | 6.25 (≈ 18 µM) |  |  |  | 
O=C1C(Cl)=C(Sc2ccccc2)C(=O)C(Sc2ccccc2)=C1Sc1ccccc1 | > 50 | 50 (≈ 107 µM) | > 50 | 25 (≈ 53.5 µM) | 25 (≈ 53.5 µM) | > 50 | 25 (≈ 53.5 µM) | > 50 | 50 (≈ 107 µM) | 50 (≈ 107 µM) |  |  |  | 
GENTAMICIN |  |  |  |  |  |  |  |  |  |  | 0.39 | 1.56 | 1.56 | 1.56
CCOC(=O)CSC1=C(SCC(=O)OCC)C(=O)C(SCC(=O)OCC)=C(SCC(=O)OCC)C1=O | > 50 | > 50 | > 50 | 25 (≈ 43 µM) | 50 (≈ 86.1 µM) | > 50 | 25 (≈ 43 µM) | > 50 | 50 (≈ 86.1 µM) | 50 (≈ 86.1 µM) |  |  |  | 
O=C1C(Cl)=C(Sc2ccccc2)C(=O)C(Cl)=C1Sc1ccccc1 | > 50 | 50 (≈ 127 µM) | > 50 | 25 (≈ 63.6 µM) | 25 (≈ 63.6 µM) | > 50 | 25 (≈ 63.6 µM) | > 50 | 50 (≈ 127 µM) | 50 (≈ 127 µM) |  |  |  | 
O=C1C(Cl)=C(N2CCCCC2)C(=O)C(Cl)=C1N1CCCCC1 | > 50 | 25 (≈ 72.8 µM) | > 50 | 25 (≈ 72.8 µM) | 25 (≈ 72.8 µM) | > 50 | 25 (≈ 72.8 µM) | > 50 | > 50 | 12.5 (≈ 36.4 µM) |  |  |  | 
CCOC(=O)CC(SC1=C(SC(CC(=O)OCC)C(=O)OCC)C(=O)C(SC(CC(=O)OCC)C(=O)OCC)=C(SC(CC(=O)OCC)C(=O)OCC)C1=O)C(=O)OCC (stereo unspecified) | > 50 | > 50 | > 50 | 25 (≈ 27 µM) | 50 (≈ 54 µM) | > 50 | 25 (≈ 27 µM) | > 50 | > 50 | 50 (≈ 54 µM) |  |  |  | 
O=C1C(O)=C(Sc2cccc3ccccc23)C(=O)C(Sc2cccc3ccccc23)=C1Sc1cccc2ccccc12 | > 50 | > 50 | > 50 | 25 (≈ 41.8 µM) | 25 (≈ 41.8 µM) | > 50 | 25 (≈ 41.8 µM) | > 50 | > 50 | 50 (≈ 83.5 µM) |  |  |  | 
O=C1C(O)=C(Sc2ccccc2)C(=O)C(Sc2ccccc2)=C1Sc1ccccc1 | > 50 | 50 (≈ 111 µM) | > 50 | 12.5 (≈ 27.9 µM) | 12.5 (≈ 27.9 µM) | > 50 | 12.5 (≈ 27.9 µM) | > 50 | > 50 | 50 (≈ 111 µM) |  |  |  | 
Clc1ccccc1C(c1ccccc1)(c1ccccc1)n1ccnc1 [CLOTRIMAZOLE] | 8 (≈ 23.2 µM) | 4 (≈ 11.6 µM) |  | 0.25 (≈ 0.725 µM) | 0.25 (≈ 0.725 µM) |  | 1 (≈ 2.9 µM) |  |  | 2 (≈ 5.8 µM) |  |  |  | 
O=C1C(Cl)=C(N2CCCC2)C(=O)C(Cl)=C1N1CCCC1 | > 50 | > 50 | > 50 | 25 (≈ 79.3 µM) | 25 (≈ 79.3 µM) | > 50 | 50 (≈ 159 µM) | > 50 | > 50 | 50 (≈ 159 µM) |  |  |  | 
Cc1ccc(SC2=C(O)C(=O)C(Sc3ccc(C)cc3)=C(Sc3ccc(C)cc3)C2=O)cc1 | > 50 | > 50 | > 50 | 12.5 (≈ 25.5 µM) | 25 (≈ 51 µM) | > 50 | 25 (≈ 51 µM) | > 50 | > 50 | 50 (≈ 102 µM) |  |  |  | 
O=C1C(Cl)=C(Sc2cccc3ccccc23)C(=O)C(Sc2cccc3ccccc23)=C1Sc1cccc2ccccc12 | > 50 | 50 (≈ 81 µM) | > 50 | 25 (≈ 40.5 µM) | 25 (≈ 40.5 µM) | > 50 | 12.5 (≈ 20.3 µM) | > 50 | 12.5 (≈ 20.3 µM) | 50 (≈ 81 µM) |  |  |  | 
O=C1C=C(Sc2ccccc2)C(=O)C=C1Sc1ccccc1 | > 50 | 50 (≈ 154 µM) | > 50 | 25 (≈ 77.1 µM) | 25 (≈ 77.1 µM) | > 50 | 50 (≈ 154 µM) | > 50 | > 50 | 50 (≈ 154 µM) |  |  |  | 
Cc1ccc(SC2=C(Cl)C(=O)C(Sc3ccc(C)cc3)=C(Cl)C2=O)cc1 | > 50 | 50 (≈ 119 µM) | > 50 | 25 (≈ 59.3 µM) | 25 (≈ 59.3 µM) | > 50 | 25 (≈ 59.3 µM) | > 50 | 50 (≈ 119 µM) | 50 (≈ 119 µM) |  |  |  | 
Nc1nc(=O)[nH]cc1F [FLUCYTOSINE] | > 32 | > 32 |  | 0.25 (≈ 1.94 µM) | 0.13 (≈ 1.01 µM) |  | 0.13 (≈ 1.01 µM) |  |  | > 32 |  |  |  | 
